Reference: ChEMBL document CHEMBL1154127, “Oxidative burst inhibitory and cytotoxic indoloquinazoline and furoquinoline alkaloids from Oricia suaveolens” (J Nat Prod, 2008)
The source made the active and inactive calls. The calls are words filed in the database; no cut-off is given here.

Experiments:
[1] = test system: A549; assay: Cytotoxicity against human A549 cells by SRB assay; type: functional, cell-based
Method in brief: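 A549 lung adenocarcinoma cells, freshly trypsinized, seeded at 1 × 10^4 cells per well. Compounds added from a DMSO-diluted stock. Cultured 3 days, then attached cells stained with sulforhodamine B and dye solubilized in DMSO. Absorbance read at 550 nm. IC50 is the concentration reducing cell growth by 50%. Cisplatin served as positive control.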

[2] = test system: Neutrophil; assay: Immunomodulatory activity in polymorphoneutrophils assessed as inhibition of PMA-activated oxidative burst by chemiluminescence assay; type: functional, cell-based
[3] = test system: Neutrophil; assay: Immunomodulatory activity in polymorphoneutrophils assessed as inhibition of luminol-induced oxidative burst by chemiluminescence assay; type: functional, cell-based
Method in brief: (§1)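 Luminol-enhanced chemiluminescence on isolated neutrophils (1 × 10^7) in HBSS with Ca2+ and Mg2+. Cells preincubated 30 min with compounds at 3.1-50 µg/mL. Burst triggered with serum-opsonized zymosan (20 mg/mL as added), followed by luminol ([…] as added). Final volume adjusted to 0.2 mL with HBSS++, which also served as control. Read-out is IC50.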

[4] = Immunomodulatory activity in whole blood assessed as inhibition of luminol-induced oxidative burst by chemiluminescence assay; type: functional, tissue-based
Method in brief: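 Whole blood diluted 1:200 in HBSS with Ca2+ and Mg2+, preincubated 30 min with compounds at 3.1-50 µg/mL. Then serum-opsonized zymosan (20 mg/mL as added) and luminol ([…] as added) were added, and the final volume brought to 0.2 mL with HBSS++. HBSS++ alone served as control. Luminol-enhanced chemiluminescence measured, giving IC50.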

[5] = test system: Neutrophil; assay: Immunomodulatory activity in polymorphoneutrophils assessed as inhibition of zymosan-activated oxidative burst by chemiluminescence assay; type: functional, cell-based; method in brief: as §1

IC50 [3] | IC50 [4] | Compound | IC50 [1] | Activity [2] | Activity [5]
27.4 µM | 48.8 µM | COc1ccc2c(=O)n3c(nc2c1)-c1[nH]c2ccccc2c1CC3 | > 10 µM | inactive | Dose-dependent effect
– | – | COc1c2c(cc3nc4occc4c(OC)c13)OCO2 | 7.9 µM | – | –
– | – | COc1c2ccoc2nc2c(OC)c3c(cc12)OCO3 [FLINDERSIAMINE] | 8.9 µM | – | –
12.1 µM | 54.3 µM | CC(C)Cc1ccc(C(C)C(=O)O)cc1 (stereo unspecified) [IBUPROFEN] | – | – | –
61.8 µM | 74.9 µM | COc1cc2nc3occc3c(OC)c2cc1OC [KOKUSAGININE] | – | inactive | Dose-dependent effect
38.2 µM | 26.1 µM | CC1(C)O[C@H]2CC(=O)OC[C@]23[C@H]2CC[C@@]4(C)[C@H](c5ccoc5)OC(=O)[C@H]5O[C@]54[C@]2(C)C(=O)C[C@@H]13 [LIMONIN] | – | inactive | Dose-dependent effect
– | – | COc1c2cc3c(cc2nc2occc12)OCO3 [MACULINE] | 9.5 µM | – | –
– | – | O=c1c2ccc(O)cc2nc2n1CCc1c-2[nH]c2ccccc12 [ORISUAVEOLINE A] | > 10 µM | – | –
22.4 µM | 31.8 µM | COc1ccc2c(=O)n3c(nc2c1)-c1[nH]c2cc4c(cc2c1CC3)OCO4 [ORISUAVEOLINE B] | – | inactive | Dose-dependent effect
14.5 µM | 56.8 µM | COc1c2cc3c(cc2nc2occc12)O[C@@H](C(C)(C)O)CO3 [QUINOSUAVEOLINE B] | – | inactive | Dose-dependent effect
35.5 µM | 51.3 µM | COc1ccc2c(OC)c3ccoc3nc2c1OC [SKIMMIANINE] | > 10 µM | inactive | Dose-dependent effect
21.2 µM | 54.4 µM | COc1c2ccoc2nc2c(O)c3c(c(CC=C(C)C)c12)OCO3 [TECLEAVERDOORNINE] | – | inactive | Dose-dependent effect
